Data reported in ChEMBL document CHEMBL1145950, “2-arylureidobenzoic acids: selective noncompetitive antagonists for the homomeric kainate receptor subtype GluR5” (J Med Chem, 2003).

What was measured:
[1] = target: T1, Glutamate receptor ionotropic, kainate 1 (Homo sapiens, UniProt P39086); assay: In vitro inhibitory activity against human ionotropic glutamate receptor ionotropic kainate 1 (GluR-5) expressed in HEK293 cells.; type: cell-based
[2] = target: T1, Glutamate receptor ionotropic, kainate 1; assay: Binding inhibition of compound against Ionotropic glutamate receptor ionotropic kainate 1 (GluR5) using [3H]ATPA as radioligand
How it was run: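 GluR5-expressing HEK293 cell membranes (washed in 50 mM Tris-HCl pH 7.1, prepared at 0-4 °C) incubated with 3 nM [3H]ATPA, 46-84 µg protein/assay, 60 min at 2 °C; test compounds at 3-30 µM. Nonspecific binding defined with 0.6 mM Glu; rapid filtration, liquid scintillation counting. At least three separate experiments.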

Mus musculus [3] = assay: ATPA induced rigidity in mice was determined after 30 minutes of administration; type: functional
How it was run: (§1)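 Female NMRI mice, 20-25 g. Test substance given intravenously, n = 8 per dose, 5 or 30 min before ATPA (30 mg/kg i.v.; 3 mg/mL in saline, pH 7). Rigidity scored every 5 min over 30 min after ATPA, as percent of rigid mice over time.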

Mus musculus [4] = assay: ATPA induced rigidity in mice was determined after 5 minutes of administration; type: functional; how it was run: as §1
[5] = target: Glutamate receptor ionotropic, kainate 2 (Homo sapiens, UniProt Q13002); assay: In vitro inhibitory activity against Ionotropic glutamate receptor ionotropic kainate 2 (GluR-6) of HEK293 cells in FLIPR assay; type: cell-based
Glutamate receptor ionotropic, kainate 2, sequence (Q13002 whole entry): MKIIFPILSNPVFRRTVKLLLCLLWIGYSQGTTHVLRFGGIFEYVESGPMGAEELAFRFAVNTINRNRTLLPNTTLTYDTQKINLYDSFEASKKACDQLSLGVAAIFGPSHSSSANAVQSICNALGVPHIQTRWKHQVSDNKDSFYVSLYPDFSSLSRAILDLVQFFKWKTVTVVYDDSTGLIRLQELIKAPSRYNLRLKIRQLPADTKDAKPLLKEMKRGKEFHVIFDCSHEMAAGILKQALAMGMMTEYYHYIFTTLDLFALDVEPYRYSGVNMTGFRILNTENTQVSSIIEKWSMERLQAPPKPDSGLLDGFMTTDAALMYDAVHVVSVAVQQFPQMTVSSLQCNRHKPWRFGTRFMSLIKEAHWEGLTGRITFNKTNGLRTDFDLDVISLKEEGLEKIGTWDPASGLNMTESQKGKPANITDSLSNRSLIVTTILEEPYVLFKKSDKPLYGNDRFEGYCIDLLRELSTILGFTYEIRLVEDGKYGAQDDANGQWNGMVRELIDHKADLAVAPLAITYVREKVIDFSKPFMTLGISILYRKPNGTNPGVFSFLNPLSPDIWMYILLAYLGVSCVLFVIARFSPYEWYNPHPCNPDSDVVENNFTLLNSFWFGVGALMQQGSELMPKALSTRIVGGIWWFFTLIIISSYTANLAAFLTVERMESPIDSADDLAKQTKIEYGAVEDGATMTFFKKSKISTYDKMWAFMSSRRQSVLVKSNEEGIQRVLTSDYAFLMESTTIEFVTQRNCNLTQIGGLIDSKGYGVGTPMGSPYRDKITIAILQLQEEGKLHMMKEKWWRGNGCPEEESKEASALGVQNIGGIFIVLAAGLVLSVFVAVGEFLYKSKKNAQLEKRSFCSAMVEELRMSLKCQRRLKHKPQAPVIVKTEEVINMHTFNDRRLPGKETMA
How it was run: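 Human GluR6 stably expressed in HEK293, plated 24 h before assay. Cells loaded with 2 µM Fluo-4-AM for 60 min at room temperature, washed into Na+-free Ringer, pH 7.4. Compound preincubated 1.5 min, then 0.2 µM domoate added (final). Inhibition of the FLIPR Ca2+ fluorescence rise (ex 488, em 510-570 nm) was measured; IC50 from ≥3 experiments.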

[6] = target: Glutamate receptor 2 (Rattus norvegicus) (UniProt P19491); assay: In vitro inhibitory activity against Ionotropic glutamate receptor AMPA 2 of HEK293 cells in FLIPR assay
[7] = target: Glutamate receptor 3 (Rattus norvegicus) (UniProt P19492); assay: In vitro inhibitory activity against Ionotropic glutamate receptor AMPA 3 of HEK293 cells in FLIPR assay
Glutamate receptor 3 (Rattus norvegicus), sequence (P19492 whole entry, looked up): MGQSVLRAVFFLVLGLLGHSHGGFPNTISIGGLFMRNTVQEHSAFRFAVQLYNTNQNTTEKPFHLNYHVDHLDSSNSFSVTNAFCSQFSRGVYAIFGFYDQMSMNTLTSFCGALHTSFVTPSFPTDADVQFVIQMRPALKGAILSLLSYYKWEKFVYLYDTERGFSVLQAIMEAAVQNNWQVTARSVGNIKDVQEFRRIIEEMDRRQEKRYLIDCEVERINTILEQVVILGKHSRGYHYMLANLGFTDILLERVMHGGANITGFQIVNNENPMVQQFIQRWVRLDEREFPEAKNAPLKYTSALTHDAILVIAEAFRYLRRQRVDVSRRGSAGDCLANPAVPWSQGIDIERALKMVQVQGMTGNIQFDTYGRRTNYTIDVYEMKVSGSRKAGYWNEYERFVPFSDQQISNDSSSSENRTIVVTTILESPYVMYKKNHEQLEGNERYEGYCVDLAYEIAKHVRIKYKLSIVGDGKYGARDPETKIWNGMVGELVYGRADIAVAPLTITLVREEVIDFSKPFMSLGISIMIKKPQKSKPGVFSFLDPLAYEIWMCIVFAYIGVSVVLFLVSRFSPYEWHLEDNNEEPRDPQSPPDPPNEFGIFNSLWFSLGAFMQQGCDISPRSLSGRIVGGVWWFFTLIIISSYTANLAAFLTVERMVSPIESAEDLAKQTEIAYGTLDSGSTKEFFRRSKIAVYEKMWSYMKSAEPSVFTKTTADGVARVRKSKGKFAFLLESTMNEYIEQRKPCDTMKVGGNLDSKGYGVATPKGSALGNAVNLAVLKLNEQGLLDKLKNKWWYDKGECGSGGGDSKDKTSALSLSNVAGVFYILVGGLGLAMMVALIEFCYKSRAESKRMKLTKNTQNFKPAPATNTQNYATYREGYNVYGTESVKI

[8] = target: Glutamate receptor 4 (Rattus norvegicus) (UniProt P19493); assay: In vitro inhibitory activity against Ionotropic glutamate receptor AMPA 4 of HEK293 cells in FLIPR assay
Glutamate receptor 4 (Rattus norvegicus), sequence (P19493 whole entry, looked up): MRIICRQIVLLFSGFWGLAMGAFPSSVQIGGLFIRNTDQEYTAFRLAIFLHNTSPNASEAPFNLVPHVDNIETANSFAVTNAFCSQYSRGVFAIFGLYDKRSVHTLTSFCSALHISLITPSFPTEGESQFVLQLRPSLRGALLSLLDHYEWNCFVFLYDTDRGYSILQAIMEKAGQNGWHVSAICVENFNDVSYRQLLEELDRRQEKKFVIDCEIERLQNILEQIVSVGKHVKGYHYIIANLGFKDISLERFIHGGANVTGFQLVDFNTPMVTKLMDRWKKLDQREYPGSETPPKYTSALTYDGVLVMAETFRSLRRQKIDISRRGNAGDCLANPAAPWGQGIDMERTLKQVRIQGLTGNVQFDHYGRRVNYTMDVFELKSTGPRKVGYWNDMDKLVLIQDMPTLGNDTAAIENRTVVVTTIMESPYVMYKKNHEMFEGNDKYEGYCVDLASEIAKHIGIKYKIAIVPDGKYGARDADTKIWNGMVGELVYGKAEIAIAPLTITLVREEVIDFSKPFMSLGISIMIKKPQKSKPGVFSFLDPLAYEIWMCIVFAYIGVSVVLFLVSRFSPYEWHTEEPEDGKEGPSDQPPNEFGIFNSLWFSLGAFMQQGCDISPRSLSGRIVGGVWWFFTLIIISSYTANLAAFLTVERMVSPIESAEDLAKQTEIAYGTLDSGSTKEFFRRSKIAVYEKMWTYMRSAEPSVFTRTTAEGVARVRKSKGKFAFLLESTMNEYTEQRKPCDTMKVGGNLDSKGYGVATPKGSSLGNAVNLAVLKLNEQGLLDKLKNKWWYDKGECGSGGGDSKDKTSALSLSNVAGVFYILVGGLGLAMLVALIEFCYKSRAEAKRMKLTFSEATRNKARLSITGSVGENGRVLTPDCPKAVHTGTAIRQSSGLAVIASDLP

[9] = target: Glutamate receptor 1 (Rattus norvegicus) (UniProt P19490); assay: In vitro inhibitory activity against Ionotropic glutamate receptor AMPA 1 of HEK293 cells in FLIPR assay
Glutamate receptor 1 (Rattus norvegicus), sequence (P19490 whole entry, looked up): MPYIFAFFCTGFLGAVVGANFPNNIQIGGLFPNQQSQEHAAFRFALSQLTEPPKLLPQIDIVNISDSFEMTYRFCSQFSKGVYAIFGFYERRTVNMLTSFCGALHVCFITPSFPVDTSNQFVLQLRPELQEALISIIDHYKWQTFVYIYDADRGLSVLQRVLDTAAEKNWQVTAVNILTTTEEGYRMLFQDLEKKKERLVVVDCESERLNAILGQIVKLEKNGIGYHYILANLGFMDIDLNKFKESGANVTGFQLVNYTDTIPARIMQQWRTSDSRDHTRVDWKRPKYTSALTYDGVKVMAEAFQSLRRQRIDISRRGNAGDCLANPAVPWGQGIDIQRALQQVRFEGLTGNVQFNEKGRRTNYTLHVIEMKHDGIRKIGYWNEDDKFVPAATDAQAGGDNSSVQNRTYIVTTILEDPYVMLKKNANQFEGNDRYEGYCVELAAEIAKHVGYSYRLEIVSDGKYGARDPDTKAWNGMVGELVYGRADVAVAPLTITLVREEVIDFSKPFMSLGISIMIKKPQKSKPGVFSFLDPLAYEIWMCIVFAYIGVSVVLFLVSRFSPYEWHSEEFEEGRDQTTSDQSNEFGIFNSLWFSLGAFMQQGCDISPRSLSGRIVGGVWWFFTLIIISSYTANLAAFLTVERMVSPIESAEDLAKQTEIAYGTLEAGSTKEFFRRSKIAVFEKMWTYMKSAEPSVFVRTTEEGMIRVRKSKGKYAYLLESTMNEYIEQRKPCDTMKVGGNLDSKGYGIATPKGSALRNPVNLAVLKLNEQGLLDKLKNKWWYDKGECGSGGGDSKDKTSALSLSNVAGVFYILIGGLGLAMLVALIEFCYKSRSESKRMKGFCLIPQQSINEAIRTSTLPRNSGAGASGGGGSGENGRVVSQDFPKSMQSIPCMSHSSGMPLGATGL

T1 sequence (P39086 whole entry): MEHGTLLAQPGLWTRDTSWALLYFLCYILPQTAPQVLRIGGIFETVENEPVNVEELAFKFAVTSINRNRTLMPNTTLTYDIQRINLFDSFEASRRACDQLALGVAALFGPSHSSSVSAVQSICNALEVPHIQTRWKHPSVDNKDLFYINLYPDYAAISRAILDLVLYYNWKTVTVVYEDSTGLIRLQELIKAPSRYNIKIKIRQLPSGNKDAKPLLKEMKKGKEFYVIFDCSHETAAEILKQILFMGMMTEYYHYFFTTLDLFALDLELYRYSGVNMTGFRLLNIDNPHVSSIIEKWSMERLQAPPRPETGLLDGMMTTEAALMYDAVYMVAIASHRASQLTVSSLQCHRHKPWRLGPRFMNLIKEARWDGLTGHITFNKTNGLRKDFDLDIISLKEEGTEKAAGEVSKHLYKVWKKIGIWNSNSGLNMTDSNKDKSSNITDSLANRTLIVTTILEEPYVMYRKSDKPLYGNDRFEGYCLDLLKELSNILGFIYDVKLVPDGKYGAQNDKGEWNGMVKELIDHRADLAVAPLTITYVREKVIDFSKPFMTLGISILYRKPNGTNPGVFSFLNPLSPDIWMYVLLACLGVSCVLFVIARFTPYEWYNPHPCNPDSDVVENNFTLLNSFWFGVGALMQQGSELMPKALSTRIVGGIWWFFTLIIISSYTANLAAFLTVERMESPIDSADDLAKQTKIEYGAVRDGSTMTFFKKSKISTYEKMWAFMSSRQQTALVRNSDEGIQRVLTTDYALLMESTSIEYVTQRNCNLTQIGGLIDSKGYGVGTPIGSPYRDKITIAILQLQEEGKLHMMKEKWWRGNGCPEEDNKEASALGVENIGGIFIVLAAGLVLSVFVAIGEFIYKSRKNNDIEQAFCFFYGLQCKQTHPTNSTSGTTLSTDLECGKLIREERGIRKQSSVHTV

SMILES | IC50 [1] | further results
O=C(Nc1ccccc1Cl)Nc1cc(Cl)ccc1C(=O)O | 4.7 µM | 
O=C(Nc1cccc(C(F)(F)F)c1)Nc1cc(Br)ccc1C(=O)O | 6.1 µM | 
Cc1cccc(NC(=O)Nc2cccc(C(F)(F)F)c2)c1C(=O)O | > 100 µM | 
Cc1ccc(NC(=O)Nc2cccc(C(F)(F)F)c2)c(C(=O)O)c1 | > 100 µM | 
COc1cccc(NC(=O)Nc2cc(Cl)ccc2C(=O)O)c1 | 3.7 µM | 
O=C(Nc1ccc2cc3ccccc3cc2c1)Nc1cc(Cl)ccc1C(=O)O | > 30 µM | 
O=C(Nc1ccccc1)Nc1cc(Cl)ccc1C(=O)O | 10 µM | 
O=C(Nc1ccccc1I)Nc1cc(Cl)ccc1C(=O)O | 5 µM | 
O=C(Nc1ccc(Cl)cc1)Nc1cc(Cl)ccc1C(=O)O | 3.1 µM | 
O=C(Nc1ccncc1)Nc1cc(Cl)ccc1C(=O)O | 88 µM | 
O=C(Nc1ccccc1)Nc1ccccc1C(=O)O | > 100 µM | 
O=C(Nc1ccc2c(c1)OCO2)Nc1cc(Cl)ccc1C(=O)O | 3.6 µM | 
O=C(Nc1ccc2ccccc2c1)Nc1cc(Cl)ccc1C(=O)O | 1.2 µM | IC50 [2]: > 30 µM; ED50 (Mus musculus [3]): > 30 mg/kg; ED50 (Mus musculus [4]): > 30 mg/kg; IC50 [5]: 62 µM; IC50 [7]: > 100 µM; IC50 [8]: > 100 µM; IC50 [9]: > 100 µM
O=C(Nc1cc(Cl)ccc1C(=O)O)NC1CCCCC1 | > 100 µM | 
Cc1cccc(C(=O)O)c1NC(=O)Nc1cccc(C(F)(F)F)c1 | > 100 µM | 

Second part, led by results:

IC50 [1] | SMILES | further results
7.6 µM | O=C(Nc1cccc(F)c1)Nc1cc(Cl)ccc1C(=O)O | 
1.6 µM | O=C(Nc1cc(NC(=O)c2ccccc2)c(C(=O)O)cc1C(=O)O)c1ccccc1 | 
9.4 µM | O=C(Nc1cc(Cl)ccc1C(=O)O)Nc1cccc2ccccc12 | 
5 µM | O=C(Nc1cccc(C(F)(F)F)c1)Nc1cc(Cl)ccc1C(=O)O | 
10 µM | COc1ccc(NC(=O)Nc2cc(Cl)ccc2C(=O)O)cc1 | 
4.8 µM | O=C(Nc1ccc(C(F)(F)F)cc1)Nc1cc(Cl)ccc1C(=O)O | 
2.2 µM | O=C(Nc1ccc(Br)cc1)Nc1cc(Cl)ccc1C(=O)O | 
2.2 µM | O=C(Nc1cccc(I)c1)Nc1cc(Cl)ccc1C(=O)O | 
4.5 µM | O=C(Nc1ccccc1Br)Nc1cc(Cl)ccc1C(=O)O | 
4.8 µM | O=C(Nc1cccc(Br)c1)Nc1cc(Cl)ccc1C(=O)O | IC50 [2]: > 30 µM; ED50 (Mus musculus [3]; Mus musculus, 0.5 h): 24 mg/kg; ED50 (Mus musculus [4]; Mus musculus, 5 min): 4 mg/kg; IC50 [5]: 28 µM; IC50 [6]: > 100 µM; IC50 [7]: > 100 µM; IC50 [8]: > 100 µM; IC50 [9]: > 100 µM
1.2 µM | O=C(Nc1cc2ccccc2[nH]1)Nc1cc(Cl)ccc1C(=O)O | 
> 10 µM | O=C(Nc1cc(Cl)ccc1C(=O)O)Nc1ccccc1-c1ccccc1 | 
4.5 µM | O=C(Nc1cc(Cl)ccc1C(=O)O)Nc1ccccc1C(F)(F)F | 
10 µM | O=C(Nc1cccc(C(F)(F)F)c1)Nc1cc(F)ccc1C(=O)O | 
4.7 µM | O=C(Nc1ccc(I)cc1)Nc1cc(Cl)ccc1C(=O)O | 
